Source: ChEMBL document CHEMBL1811828, “LuxR dependent quorum sensing inhibition by N,N'-disubstituted imidazolium salts” (Bioorg Med Chem, 2011)
Calls of active or inactive are those of the source. The rule behind the calls is not given here.

Legend:
Format in all cases: functional
[1] = target: T1, Transcriptional activator protein LuxR (Aliivibrio fischeri) (UniProt P12746); experiment: Agonist activity at Vibrio fischeri LuxR assessed as activation of quorum sensing activation mediated bioluminescence
T1 sequence (whole entry): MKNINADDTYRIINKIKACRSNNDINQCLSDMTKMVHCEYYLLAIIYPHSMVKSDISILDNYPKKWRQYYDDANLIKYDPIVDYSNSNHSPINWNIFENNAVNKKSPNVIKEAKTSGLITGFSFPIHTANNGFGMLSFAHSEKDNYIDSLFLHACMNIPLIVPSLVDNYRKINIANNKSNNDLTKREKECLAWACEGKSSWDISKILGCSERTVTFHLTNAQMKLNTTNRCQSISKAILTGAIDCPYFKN

[2] = target: T2, Transcriptional activator protein LuxR (Aliivibrio fischeri, UniProt P12746); experiment: Antagonist activity at Vibrio fischeri LuxR assessed as inhibition of 3-oxo-C6-HSL-induced quorum sensing activation mediated bioluminescence
T2 sequence (P12746 whole entry): T1 sequence (whole entry)
Outline: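 Bioluminescence induced with 200 nM 3-oxo-C6-HSL, with test compounds added. IC50 is the concentration that halves the induced light intensity. Values are means of three experiments with standard deviation.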

Aliivibrio fischeri = experiment: Antimicrobial activity against Vibrio fischeri incubated overnight at 37 degC by disc diffusion assay
Outline: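 Disk diffusion susceptibility assay following CLSI guidelines, with a kanamycin control disk. Compounds were tested at 20 μM, 200 μM, 2 mM and 20 mM. Inhibition zones were measured after overnight incubation at 37 °C, and the MIC was taken from these tested levels.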

Row | Compound | Activity [1] | IC50 [2] | IC50 ([2]; read-out: IC50) | MIC (Aliivibrio fischeri)
1 | CCCCn1cc[n+](C(c2ccccc2)c2ccccc2)c1.[Br-] | inactive | Not Active | – | –
2 | CCCCCCCCCCn1cc[n+](C(c2ccc(Cl)cc2)c2ccc(Cl)cc2)c1 | inactive | – | 5.8 µM | –
3 | CCCCCCCCCCCCn1cc[n+](C(c2ccc(Cl)cc2Cl)c2ccc(Cl)cc2Cl)c1 | inactive | – | 6.5 µM | –
4 | CCCCCCCCCCCCn1cc[n+](C(c2ccc(Cl)cc2)c2ccc(Cl)cc2)c1 | inactive | – | 6.2 µM | –
5 | CCCCCCCCCCn1cc[n+](C2c3ccccc3-c3ccccc32)c1 | inactive | – | 4 µM | –
6 | CCCCCCCCn1cc[n+](C2c3ccccc3-c3ccccc32)c1 | inactive | – | 35 µM | –
7 | CCCCCCCCCCCCCCn1cc[n+](C(c2ccccc2)c2ccccc2)c1 | inactive | – | 5.2 µM | –
8 | CCCCCCCCCCCCCCCCn1cc[n+](C2c3ccccc3-c3ccccc32)c1 | inactive | – | 14.7 µM | –
9 | CCCCCCCCCCCCn1cc[n+](C(c2ccccc2)c2ccccc2)c1 | inactive | – | 6.1 µM | 200 µM
10 | CCCCCCCCCCCCn1cc[n+](C2CCCC2)c1 | inactive | – | 11 µM | –
11 | CCCCCCCCCCCCCCn1cc[n+](C2CCCC2)c1 | inactive | – | 3.4 µM | 200 µM
12 | CCCCCCCCCCCCCCn1cc[n+](C(c2ccc(Cl)cc2Cl)c2ccc(Cl)cc2Cl)c1.[Br-] | inactive | Not Active | – | –
13 | CCCCCCCCn1cc[n+](C(c2ccccc2)c2ccccc2)c1 | inactive | – | 76 µM | –
14 | CCCCCCCCCCCCCCCCCCn1cc[n+](C2CCCC2)c1 | inactive | – | 86 µM | –
15 | CCCCCCCCn1cc[n+](C(c2ccc(Cl)cc2Cl)c2ccc(Cl)cc2Cl)c1 | inactive | – | 8.9 µM | –
16 | CCCCCCCCn1cc[n+](C(c2ccc(Cl)cc2)c2ccc(Cl)cc2)c1 | inactive | – | 9.8 µM | –
17 | CCCCCCCCCCn1cc[n+](C2CCCC2)c1 | inactive | – | 33 µM | –
18 | CCCCCCCCCCCCCCCCn1cc[n+](C2CCCC2)c1 | inactive | – | 5.3 µM | –
19 | CCCCCCCCCCCCCCCCn1cc[n+](C(c2ccccc2)c2ccccc2)c1 | inactive | – | 7.3 µM | –
20 | CCCCCCn1cc[n+](C(c2ccccc2)c2ccccc2)c1 | inactive | – | 153 µM | –
21 | CCCCCCCCCCCCn1cc[n+](C2c3ccccc3-c3ccccc32)c1 | inactive | – | 1.4 µM | 200 µM
22 | CCCCCCCCn1cc[n+](C2CCCC2)c1 | inactive | – | 68 µM | –
23 | CCCCCCCCCCn1cc[n+](C(c2ccccc2)c2ccccc2)c1 | inactive | – | 18 µM | –
24 | CCCCCCn1cc[n+](C(c2ccc(Cl)cc2Cl)c2ccc(Cl)cc2Cl)c1 | inactive | – | 52 µM | –
25 | CCCCCCCCCCCCCCCCCCn1cc[n+](C(c2ccc(Cl)cc2)c2ccc(Cl)cc2)c1.[Br-] | inactive | Not Active | – | –
26 | CCCCCCCCCCn1cc[n+](C(c2ccc(Cl)cc2Cl)c2ccc(Cl)cc2Cl)c1 | inactive | – | 4.9 µM | –
27 | CCCCCCCCCCCCCCn1cc[n+](C2c3ccccc3-c3ccccc32)c1 | inactive | – | 2.7 µM | –
28 | CCCCCCn1cc[n+](C(c2ccc(Cl)cc2)c2ccc(Cl)cc2)c1 | inactive | – | 63 µM | –
29 | CCCCCCCCCCCCCCCCCCn1cc[n+](C(c2ccc(Cl)cc2Cl)c2ccc(Cl)cc2Cl)c1.[Br-] | inactive | Not Active | – | –
30 | CCCCCCCCCCCCCCn1cc[n+](C(c2ccc(Cl)cc2)c2ccc(Cl)cc2)c1 | inactive | – | 75 µM | –
